In the library only some 1.2% were active in any assay of this set; here they are far more common.
IDE inh: cellular human IDE inhibition; actives 0.41% (n = 320,000); inhibition, % at 5.59 µM; P14735; HEK cells, FAbetaB cleavage, fluorescence polarization;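 active = percent inhibition above the average of all tested compounds plus 3 SD, set per screening campaign, cut at about 16% in these data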;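 also: IDE supplied by intact live HEK cells; FP after avidin binding of uncleaved biotin substrate so inhibition keeps polarization high; 0% = DMSO wells and 100% = 60 µM reference IDE inhibitor Ii1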
ASAP1 inh: inhibitors of human ASAP1 ArfGAP activity | actives 0.19% (n = 360,000) | ASAP1-stimulated ARF1 GTP hydrolysis, GDP FP detection | inhibition, % at 16.5 µM | AID 624377; in the data active = inhibition above about 25%;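 also: 0% = vehicle with enzyme and substrate and 100% = no enzyme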
Target sequence (Q9ULH1 325-724 limits assumed): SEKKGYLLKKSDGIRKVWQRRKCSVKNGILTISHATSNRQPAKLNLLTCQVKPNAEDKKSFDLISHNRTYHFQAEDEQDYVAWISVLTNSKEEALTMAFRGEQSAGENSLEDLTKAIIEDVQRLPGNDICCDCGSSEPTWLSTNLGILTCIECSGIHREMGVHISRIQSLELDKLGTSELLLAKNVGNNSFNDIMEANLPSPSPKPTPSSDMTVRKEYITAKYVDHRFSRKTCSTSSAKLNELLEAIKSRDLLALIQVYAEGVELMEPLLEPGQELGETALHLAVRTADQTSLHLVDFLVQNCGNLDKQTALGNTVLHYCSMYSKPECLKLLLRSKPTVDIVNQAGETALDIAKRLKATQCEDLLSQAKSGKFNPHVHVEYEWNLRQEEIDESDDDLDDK
PREPL inh: human PREPL enzyme inhibition; AID 2751; Q4J6C6; inhibition, % at 5.96 µM; actives 0.68% (n = 320,000); recombinant PREPL, fluorescence polarization activity-based probe; in the data active = inhibition above about 43%;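 also: 0% = enzyme with DMSO and 100% = wells lacking enzyme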
IDE cell activ: boosts human insulin-degrading enzyme activity in HEK cells; P14735; AID 493087; actives 0.073% (n = 340,000); FAbeta-B cleavage, fluorescence polarization; 0% vehicle, 100% cell-free pure enzyme wells; activation, % at 5.96 µM;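 active = activation above the mean of all tested compounds plus 3 SD, set per screening campaign, cut at about 17% in these data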
ARFGAP1 inh: inhibits rat ARF GTPase activating protein 1; Q62848; Arfgap1-stimulated ARF1 GTP hydrolysis, GDP FP detection; inhibition, % at 16.5 µM; actives 0.26% (n = 360,000); AID 651572;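 active = inhibition above a per-plate limit, mean inhibition of low control wells plus 3 SD, cut at about 25% in these data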;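 also: 0% = DMSO wells with enzyme and 100% = wells lacking Arfgap1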
Target sequence (Q62848 1-136 limits assumed): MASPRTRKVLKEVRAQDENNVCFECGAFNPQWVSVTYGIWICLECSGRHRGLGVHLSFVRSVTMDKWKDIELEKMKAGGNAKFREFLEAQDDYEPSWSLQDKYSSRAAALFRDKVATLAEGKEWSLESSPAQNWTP
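material = rat Arfgap1 catalytic domain, aa 1-136 | also added = human ARF1(Δ1-17)-GTP substrate | compound dosing = one concentration, 16.5 µM, DMSO 1.26% | times = GTP hydrolysis reaction 2 h at 25 °C | measured by = FP, GDP Alexa 633 tracer displaced from anti-GDP antibody, 620/688 nm | evaluation = percent inhibition of Arfgap1-stimulated GTP hydrolysis | replication = single well per compound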
IDE inh confirm: confirmation of human insulin-degrading enzyme inhibitors in cells; inhibition, % at 5.59 µM; shares compounds with IDE inh; HEK cells, FAbetaB cleavage, fluorescence polarization; actives 51% (n = 1,200); AID 435028;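 active = mean inhibition across triplicate wells above the cutoff set by the earlier primary insulin-degrading enzyme screen, cut at about 16% in these data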;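 also: 0% = DMSO wells and 100% = 60 µM reference IDE inhibitor Ii1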
HEK cytotox: kills HEK cells in IDE inhibitor counter-screen. inhibition, % at 5.59 µM. HEK293 cytotoxicity, ATP luminescence. actives 28% (n = 1,200). shares compounds with IDE inh. AID 449730; in the data active = inhibition above about 22%;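 also: 0% = vehicle wells and 100% = reference cytotoxic drug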
Starred values were filed as active, the others as inactive; x = no result shown.

SMILES | IDE inh | ASAP1 inh | PREPL inh | IDE cell activ | ARFGAP1 inh | IDE inh confirm | HEK cytotox
COC(=O)[C@H](Cc1ccccc1)N1Cc2ccccc2Oc2cc(Br)ccc2S1(=O)=O | x | 0.9 | x | x | -0.8 | x | x
O=C(NCCCN1CCOCC1)C(=O)N/N=C/c1cccc2ccccc12 | 16.1* | -3.9 | 3.4 | 5.7 | 4.3 | 3.8 | 2.9
COc1ccc(CNC(=O)C2CCN(c3nc(-c4ccccc4)nc4c3CCC4)CC2)cc1 | 7.0 | -1.6 | -14.6 | -1.7 | 4.3 | x | x
O=C(/C=C/c1ccccc1Cl)Nc1ccc(-c2nnc3n2CCCCC3)cc1 | 30.8* | 3.7 | 0.5 | -1.9 | 5.6 | 1.0 | 9.1
CC[n+]1ccc(/C=C2\Sc3ccccc3N2CCCS(=O)(=O)[O-])c2ccccc21 | 17.1* | -4.3 | 14.6 | 2.5 | 0.4 | 7.7 | 9.4
C(=N\NC1=Nc2cccc3cccc1c23)/c1cccnc1 | 22.8* | 10.9 | 22.8 | -16.6 | 4.6 | 15.4 | 9.2
COc1cccc(N2CCN(C(=O)C3CCCN(c4ncnc5c4nc4n5CCCCC4)C3)CC2)c1 (configuration not stated) | -0.8 | -2.0 | 8.3 | -1.8 | -6.9 | x | x
O=C(COc1ccc2c3c(c(=O)oc2c1)CCC3)N1CCN(c2ccccc2)CC1 | 18.4* | -3.5 | -45.1 | -12.8 | 4.8 | 5.2 | 7.3
O=C(O)C1c2ccccc2C(=O)N(Cc2ccc(F)cc2)C1c1ccncc1 (configuration not stated) | 16.2* | -15.9 | -0.8 | x | -8.1 | 6.3 | 3.6
C#CCNC(=O)C[C@H]1C[C@@]2(C(=O)OC)C(=C[C@H](C(C)(C)C)O[C@@H]2C)N(CCCCCCCC)C1=O | x | 13.7 | x | x | -10.6 | x | x
COc1cc(NC(=O)Cc2ccccc2)cc(OC)c1 | 0.9 | -2.3 | 3.3 | 7.5 | 11.1 | x | x
Cc1ccc(/C(C#N)=C\c2ccc(N3CCOCC3)o2)cc1 | 0.0 | 10.2 | 16.4 | -23.3 | -8.7 | x | x
CCCCCCN1C=CC=C/C1=C/C=C(C#N)C#N | 28.7* | 12.8 | -5.3 | -38.7 | 10.6 | 35.7* | 8.4
CN(C)S(=O)(=O)c1cccc(NC(=O)CCc2nc3sc4c(c3c(=O)[nH]2)CCCC4)c1 | 22.3* | 5.0 | 18.0 | -16.6 | 10.4 | 14.3 | 24.5*
COc1cccc(NC(=O)N2CCN(c3nc(-c4cccc(OC)c4)cs3)CC2)c1 | 19.0* | 12.2 | 8.3 | -28.2 | 13.9 | 10.5 | 29.7*
CC(=Nc1ccccc1O)c1sc2ccccc2c1O | 83.7* | 6.5 | 38.0 | -89.4 | 0.6 | 96.1* | 10.2
Cc1ccc(S(=O)(=O)NCCCNc2ccc([N+](=O)[O-])cc2)cc1 | 0.1 | 12.3 | -94.5 | 6.5 | -1.0 | x | x
Cc1ccc2nc(/C(C#N)=C/c3ccc(-c4ccccc4C(=O)O)o3)[nH]c2c1 | 85.3* | 5.6 | 16.2 | -73.7 | -6.8 | 115.1* | 12.7
COc1cc(/C=C/C(=O)C2C(=O)C=C(C)OC2=O)cc(OC)c1O (configuration not stated) | 24.0* | 12.5 | -3.0 | -12.1 | 1.3 | 35.2* | 12.9
O=C1CC2(CCN(S(=O)(=O)c3ccccc3F)CC2)Oc2ccccc21 | 1.0 | -10.5 | -4.0 | 8.2 | -2.3 | x | x
CC1CC(C)CN(C(=O)COC(=O)c2ccc3ccccc3n2)C1 (configuration not stated) | -1.2 | 6.6 | 6.6 | 5.0 | -7.5 | x | x
CN1C(c2ccccc2)CC(C)(O)CC1c1ccccc1 (configuration not stated) | x | 12.8 | x | x | 17.3 | x | x
C=C1c2nc3ccccc3n2C=C(c2ccc(C)cc2)N1c1ccccc1 | x | 4.9 | x | 5.9 | 7.5 | x | x
Cc1cccc(C(=O)Nc2cccc(-c3ccc4nncn4n3)c2)c1 | 20.1* | 4.2 | -3.7 | -28.9 | 4.3 | 12.2 | 17.1
COc1ccc(C(CNC(=O)COc2ccc(Cl)cc2C)N2CCCCC2)cc1 (configuration not stated) | -4.9 | -7.3 | 16.7 | 4.2 | 5.7 | x | x
SMILES | IDE inh | ASAP1 inh | PREPL inh | IDE cell activ | ARFGAP1 inh | IDE inh confirm | HEK cytotox
CCN(CC)c1ccc(/C=C(\C#N)C(=O)NCc2ccco2)cc1 | 90.2* | -2.0 | 6.3 | x | 5.1 | 51.8* | 14.5
CC[n+]1c(C)sc2c3ccsc3ccc21 | 42.0* | 6.0 | 3.2 | -21.2 | 16.2 | 9.6 | 2.2
O=C(N/N=C/c1ccc(Cl)cc1Cl)c1cccc(N2CCCC2=O)c1 | 34.2* | 8.9 | -2.0 | -8.0 | -1.4 | 14.9 | 19.1
CC1CCC(NC(=O)COC(=O)C2CC3CCCC(C2)C3=O)CC1 (configuration not stated) | 1.5 | -9.7 | -3.2 | -5.5 | -2.4 | x | x
CC(=O)Nc1ccc(C2=NNC(=Nc3ccc(S(=O)(=O)N4CCOCC4)cc3)SC2)cc1 | 21.7* | -2.5 | 1.5 | -29.1 | 2.7 | 8.5 | 15.2
CC(C)CCNc1ncnc2c1cnn2Cc1ccccc1Cl | 21.3* | -0.4 | 2.5 | -13.8 | 10.7 | 8.7 | 18.9
CC(C)CC(=O)NC(=S)Nc1ccc(N2CCN(C(=O)c3cccs3)CC2)cc1 | 1.6 | -3.0 | 10.8 | 4.4 | 1.1 | x | x
Cc1cn([C@H](C(=O)NCCCCCCCCCCC(=O)N2CCN(C(=O)OC(C)(C)C)CC2)[C@@H](C)O)nn1 | -0.3 | -0.6 | -0.5 | -0.3 | -9.5 | x | x
COc1ccc(/C=c2\s/c(=C\C(=O)C(C)(C)C)[nH]c2=O)cc1O | -2.1 | 0.8 | 10.0 | 3.8 | 19.8 | x | x
O=C(O)CN1C(=O)/C(=C\c2ccc(OC(=O)c3ccco3)cc2)SC1=S | 35.3* | -1.0 | 17.6 | -52.6 | -5.0 | 159.9* | 6.5
O=[N+]([O-])c1cccc(N=Cc2sc3ccccc3c2O)c1 | 2.5 | 8.3 | 2.3 | x | 0.4 | x | x
N#Cc1ccccc1NC(=O)COC(=O)c1ccc2c(c1)OCO2 | -1.5 | 3.2 | 8.2 | 0.7 | 7.6 | x | x
CC(=Nc1cccc(C)c1)c1sc2ccccc2c1O | 16.4* | 0.7 | 26.2 | -25.6 | 6.7 | 28.6* | 7.5
COc1ccc(Cc2nnc(N/N=C(\C)c3ccccc3)[nH]c2=O)cc1OC | -1.5 | 3.6 | 28.9 | -1.6 | 7.2 | x | x
Cc1ccc(C(=O)NCC(c2ccc(F)cc2)N2CCOCC2)cc1S(=O)(=O)N1CCOCC1 (configuration not stated) | x | 5.0 | x | 0.6 | 5.2 | x | x
CCN1C(=O)[C@H]2[C@@H](c3ccc(-c4ccc5c(c4)OCO5)cc3)N3CCC[C@@]3(C(=O)OC)[C@H]2C1=O | 2.4 | 9.7 | 26.5 | -2.7 | -2.1 | x | x
CCOC(=O)c1c(C)n(C)c2ccc(OC(=O)c3ccc([N+](=O)[O-])cc3)cc12 | 0.2 | 4.3 | 22.2 | 5.4 | -13.8 | x | x
Cc1ccc(OCC(=O)N2CCN(C3=NS(=O)(=O)c4ccccc43)CC2)cc1 | -3.3 | 0.5 | -0.3 | 0.6 | -21.9 | x | x
CCOc1cc(/C=C(/C#N)C(=O)Nc2ccc(O)cc2)cc(Br)c1O | 37.5* | -27.2 | 0.1 | -58.4 | -5.2 | 75.3* | 57.3*
CN(C)/C=C/C(=O)c1ncc(C(F)(F)F)cc1Cl | -1.0 | -4.4 | 3.6 | -1.1 | -9.5 | x | x

Bioassay records: PubChem, The Scripps Research Institute Molecular Screening Center
